Assay results collected from several papers.
Target: MAP kinase-activated protein kinase 3 (MAPKAPK3, Homo sapiens, UniProt Q16644)

| SMILES | observed | mode | technique | concentration | quantity | result |
| --- | --- | --- | --- | --- | --- | --- |
| CCCS(=O)(=O)Nc1ccc(F)c(C(=O)c2c[nH]c3ncc(-c4ccc(Cl)cc4)cc23)c1F | enzyme activity | inhibitor | – | 1 µM | inhibition | < 10% |
| c1ccc(CNc2nc(N3CCOc4ccccc43)nc3c2CCCC3)cc1 | target engagement in cells | inhibitor | chemoproteomics | 20 mM | inhibition | -11.1% |
| CCN(CC)CCNC(=O)c1c(C)[nH]c(/C=C2\C(=O)Nc3ccc(F)cc32)c1C | enzyme activity | inhibitor | – | 10 µM | inhibition | 6% |
| COc1cc2ncnc(Nc3ccc(Oc4ccccc4)c(C)c3C)c2cc1OC | enzyme activity | inhibitor | – | 1 µM | inhibition | -14% |
| COc1cc(/C=C/C(=O)CC(=O)/C=C/c2ccc(O)c(OC)c2)ccc1O | enzyme activity | inhibitor | – | 1 µM | activity vs control | 76% |
| Cc1ccc(NC(=O)c2ccc(C)c(C(F)(F)F)c2)cc1C#Cc1nn(C2CCC(O)CC2)c2ncnc(N)c12 (stereo not shown) | cell-free assay | – | – | 10 µM | remaining signal | 96% |
| O=C1NC(=O)c2cc(Nc3ccc(F)cc3)c(Nc3ccc(F)cc3)cc21 | cell-free assay | – | – | 0.5 µM | remaining signal | 95.9% |
| Cc1cnc(NC2CCOCC2)nc1-n1cnc(C(=O)NC(CN)c2cc(F)cc(Cl)c2)c1 (stereo not shown) | enzyme activity | inhibitor | radiometric | 1 µM | remaining activity | 110% |
| Oc1cccc(-c2nc(N3CCOCC3)c3oc4ncccc4c3n2)c1 | enzyme activity | inhibitor | – | 10 µM | remaining activity | 100% |
| CN1CC(Oc2cnc(C#N)cc2-c2ccn3nc(NC(=O)C4CC4)cc3c2)C1 | enzyme activity | inhibitor | – | 1 µM | inhibition | -1% |
| COc1cccc2c(NCc3ccccc3)nc(-n3c(N)nc4ccccc43)nc12 | target engagement in cells | inhibitor | chemoproteomics | 20 mM | inhibition | -7.4% |
| CNC(=O)c1cc(Oc2ccc(NC(=O)Nc3ccc(Cl)c(C(F)(F)F)c3)cc2)ccn1 | enzyme activity | inhibitor | – | 0.3 µM | inhibition | -3% |
| CC(C)(C)c1nc(-c2cccc(NS(=O)(=O)c3c(F)cccc3F)c2F)c(-c2ccnc(N)n2)s1 | enzyme activity | inhibitor | radiometric | 1 µM | remaining activity | 92% |
| O=C(Nc1cnn(-c2csc(C(=O)NC3COC3)c2)c1)Nc1c(F)cccc1Cl | enzyme activity | inhibitor | – | 5 µM | remaining activity | 95.6% |
| CCN(CC)c1ccc(C2=NNC(=O)CC2C)cc1[N+](=O)[O-] (stereo not shown) | enzyme activity | inhibitor | – | 10 µM | remaining activity | 100% |
| FC(F)(F)Oc1cccc(-c2cnc3ccc(-c4ccncc4)nn23)c1 | enzyme activity | inhibitor | radiometric | 5 µM | activity vs control | 97% |
| COc1cc(Nc2cnc(C#N)c(O[C@H](C)CN(C)C)n2)ncc1-c1cnn(C)c1 | enzyme activity | inhibitor | radiometric | 1 µM | remaining activity | 96% |
| Cc1ccc(Nc2nccc(N(C)c3ccc4c(C)n(C)nc4c3)n2)cc1S(N)(=O)=O | enzyme activity | inhibitor | – | 0.3 µM | inhibition | -8% |
| CNc1cccc2cc(C(=O)Nc3ccc(C(=O)O)cc3)c(=O)[nH]c12 | enzyme activity | inhibitor | – | 10 µM | inhibition | -3.2% |
